In ChEMBL document CHEMBL4011649 (J Med Chem, 2017):
pEC50, pIC50, pKi: −log10 of the molar value. Activity calls are given as the source filed them. No cut-off for these calls is given here.

Tests used:
Mus musculus [1] = test: Toxicity in C57BL/6J mouse assessed as reduction in baseline locomotive activity at 3 mg/kg, ip after 15 mins; format: organism-based; conditions: in vivo
Mus musculus [2] = test: Antipsychotic activity in AMPH-induced hyperactivity C57BL/6J mouse model assessed as reduction in amphetamine-induced hyper-locomotion at 3 mg/kg, ip preincubated for 15 mins followed by AMPH addition measured after 90 mins; format: functional, organism-based
Mus musculus [3] = test: Antipsychotic activity in PCP-induced hyperactivity C57BL/6J mouse model assessed as reduction in PCP-induced hyper-locomotion at 3 mg/kg, ip preincubated for 15 mins followed by PCP addition measured after 60 mins; format: functional, organism-based
Method in brief: (§1)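 Male C57BL/6J mice, 9–10 weeks old. […] PCP 5 mg/kg followed, with activity recorded a further 60 min. Read-out was total distance from infrared beam breaks, analysed by one-way ANOVA.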

[4] = target: Voltage-gated inwardly rectifying potassium channel KCNH2 (Homo sapiens, UniProt Q12809); test: Inhibition of human ERG expressed in CHO cells by automated patch-clamp assay; format: cell-based
Method in brief: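 Read-out is an IC50 in µM for hERG inhibition, measured by automated patch-clamp on CHO cells.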

[5] = target: T1, 5-hydroxytryptamine receptor 2B (Homo sapiens, UniProt P41595); test: Agonist activity at human 5-HT2B receptor expressed in Flp-IN HEK293 cells assessed as induction of calcium flux up to 10 uM measured every second for 5 mins by Fluo-4 dye based FLIPR assay; format: cell-based; conditions: hek293, 5 min
[6] = target: T1, 5-hydroxytryptamine receptor 2B; test: Displacement of [3H]-LSD from human 5-HT2B receptor expressed in HEKT cells after 90 mins by scintillation counting method; format: cell-based
Mus musculus [7] = test: Toxicity in C57BL/6J mouse assessed as reduction in baseline locomotive activity at 10 to 20 mg/kg, ip after 15 mins; format: organism-based; conditions: in vivo
Mus musculus [8] = test: Antipsychotic activity in AMPH-induced hyperactivity C57BL/6J mouse model assessed as reduction in amphetamine-induced hyper-locomotion at 20 mg/kg, ip preincubated for 15 mins followed by AMPH addition measured after 90 mins; format: functional, organism-based
Mus musculus [9] = test: Antipsychotic activity in AMPH-induced hyperactivity C57BL/6J mouse model assessed as reduction in amphetamine-induced hyper-locomotion at 10 mg/kg, ip preincubated for 15 mins followed by AMPH addition measured after 90 mins; format: functional, organism-based
Mus musculus [10] = test: Antipsychotic activity in PCP-induced hyperactivity C57BL/6J mouse model assessed as reduction in PCP-induced hyper-locomotion at 10 to 20 mg/kg, ip preincubated for 15 mins followed by PCP addition measured after 60 mins; format: functional, organism-based; method in brief: as §1
[11] = target: T2, 5-hydroxytryptamine receptor 2C (Homo sapiens) (UniProt P28335); test: Agonist activity at human 5-HT2C-INI receptor isoform expressed in Flp-IN HEK293 cells assessed as induction of Gq-mediated calcium flux measured every second for 5 mins by Fluo-4 dye based FLIPR assay relative to serotonin; format: functional, cell-based
T2 sequence (whole entry): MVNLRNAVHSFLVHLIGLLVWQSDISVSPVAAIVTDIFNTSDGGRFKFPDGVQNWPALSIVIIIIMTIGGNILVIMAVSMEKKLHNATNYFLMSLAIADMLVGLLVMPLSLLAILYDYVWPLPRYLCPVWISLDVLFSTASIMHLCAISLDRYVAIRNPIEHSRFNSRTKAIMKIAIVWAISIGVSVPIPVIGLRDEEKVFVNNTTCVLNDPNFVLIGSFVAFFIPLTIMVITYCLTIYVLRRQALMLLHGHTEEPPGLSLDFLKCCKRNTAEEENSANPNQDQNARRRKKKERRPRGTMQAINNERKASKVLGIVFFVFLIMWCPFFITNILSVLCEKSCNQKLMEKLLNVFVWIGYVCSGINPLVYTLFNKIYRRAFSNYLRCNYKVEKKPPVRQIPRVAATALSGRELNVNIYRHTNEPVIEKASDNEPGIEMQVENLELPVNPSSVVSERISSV

5-HT2A receptor [12] = target: 5-HT2A receptor (Homo sapiens, UniProt P28223); test: Agonist activity at human 5-HT2A receptor expressed in Flp-IN HEK293 cells assessed as induction of calcium flux measured every second for 5 mins by Fluo-4 dye based FLIPR assay relative to serotonin; format: cell-based; conditions: Flp-IN HEK293 cells expressing human 5-HT2A receptor
[13] = target: T2, 5-hydroxytryptamine receptor 2C (Homo sapiens); test: Agonist activity at tTA containing TEV cleavage site-fused 5-HT2C-INI receptor isoform (unknown origin) expressed in TEV-fused beta-arrestin2 expressing HEK cells assessed as induction of beta-arrestin2 recruitment after 20 hrs by Tango assay relative to serotonin; format: cell-based
Method in brief: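 HTLA cells (HEK cells with TEV-fused β-arrestin-2 and tTA-driven luciferase) transfected with tTA-fused 5-HT2C-INI receptor carrying a TEV site. Luminescence read after 20 min lysis at room temperature. Normalized to % 5-HT and fitted sigmoidally. NA means no activity up to 10 μM. Mean of n = 3.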

CYP1A2 = target: T3, CYP1A2 (Homo sapiens, UniProt P05177); test: in vitro; conditions: liver microsomes, probe phenacetin
T3 sequence (P05177 whole entry): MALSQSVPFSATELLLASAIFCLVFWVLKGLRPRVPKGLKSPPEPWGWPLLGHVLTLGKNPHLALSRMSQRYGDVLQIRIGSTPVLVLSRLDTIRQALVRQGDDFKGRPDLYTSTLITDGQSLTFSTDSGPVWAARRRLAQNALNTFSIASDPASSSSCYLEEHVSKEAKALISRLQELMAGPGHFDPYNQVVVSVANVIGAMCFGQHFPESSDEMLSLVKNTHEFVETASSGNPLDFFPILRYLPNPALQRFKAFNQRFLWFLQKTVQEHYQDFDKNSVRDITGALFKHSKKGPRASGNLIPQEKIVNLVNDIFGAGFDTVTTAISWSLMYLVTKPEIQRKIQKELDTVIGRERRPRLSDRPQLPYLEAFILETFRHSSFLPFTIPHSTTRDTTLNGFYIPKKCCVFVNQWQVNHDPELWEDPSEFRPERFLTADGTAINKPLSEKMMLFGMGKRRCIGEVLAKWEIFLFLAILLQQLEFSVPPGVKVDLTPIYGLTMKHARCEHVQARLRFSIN

CYP2C9 = CYP2C9 (Homo sapiens, UniProt P11712); test: in vitro; conditions: liver microsomes, probe tolbutamide
CYP2D6 = CYP2D6 (Homo sapiens, UniProt P10635); test: in vitro; conditions: liver microsomes, probe dextromethorphan
CYP3A4 = CYP3A4 (Homo sapiens, UniProt P08684); test: in vitro; conditions: liver microsomes, probe midazolam
[14] = target: T4, 5-hydroxytryptamine receptor 2C (Rattus norvegicus, UniProt P08909); test: Agonist activity at rat 5-HT2C receptor expressed in African clawed frog oocytes assessed as increase in current amplitude; format: cell-based
T4 sequence (P08909 whole entry): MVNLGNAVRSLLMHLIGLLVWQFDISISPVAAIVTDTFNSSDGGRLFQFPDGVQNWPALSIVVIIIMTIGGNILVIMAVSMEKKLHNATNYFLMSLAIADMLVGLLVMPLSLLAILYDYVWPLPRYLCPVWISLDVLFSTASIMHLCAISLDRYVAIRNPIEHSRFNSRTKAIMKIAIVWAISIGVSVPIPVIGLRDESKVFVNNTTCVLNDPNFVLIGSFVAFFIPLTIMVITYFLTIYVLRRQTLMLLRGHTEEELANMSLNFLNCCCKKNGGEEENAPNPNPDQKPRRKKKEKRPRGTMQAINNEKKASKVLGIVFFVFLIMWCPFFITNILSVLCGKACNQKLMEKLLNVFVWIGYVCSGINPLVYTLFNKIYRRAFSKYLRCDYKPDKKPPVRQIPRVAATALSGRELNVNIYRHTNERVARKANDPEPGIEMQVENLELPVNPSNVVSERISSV

5-HT2A receptor [15] = target: 5-HT2A receptor (Rattus norvegicus, UniProt P14842); test: Agonist activity at rat 5-HT2A receptor expressed in African clawed frog oocytes assessed as increase in current amplitude relative to 5-HT; format: cell-based; conditions: African clawed frog oocytes expressing rat 5-HT2A receptor
Chain of 5-HT2A receptor (Rattus norvegicus, UniProt P14842) (P14842 whole entry): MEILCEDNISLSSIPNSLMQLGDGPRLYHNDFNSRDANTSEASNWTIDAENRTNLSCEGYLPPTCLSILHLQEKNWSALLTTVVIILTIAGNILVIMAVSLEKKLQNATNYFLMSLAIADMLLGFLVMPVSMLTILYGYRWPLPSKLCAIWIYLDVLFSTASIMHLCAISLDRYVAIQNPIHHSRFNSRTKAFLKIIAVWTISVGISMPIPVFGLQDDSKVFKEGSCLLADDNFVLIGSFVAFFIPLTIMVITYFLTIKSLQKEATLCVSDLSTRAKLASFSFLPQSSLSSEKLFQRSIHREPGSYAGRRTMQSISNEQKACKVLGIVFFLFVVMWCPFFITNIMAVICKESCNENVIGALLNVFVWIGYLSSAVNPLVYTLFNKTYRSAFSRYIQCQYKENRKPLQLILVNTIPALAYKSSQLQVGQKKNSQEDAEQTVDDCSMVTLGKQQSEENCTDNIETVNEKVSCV

T1 sequence (P41595 whole entry): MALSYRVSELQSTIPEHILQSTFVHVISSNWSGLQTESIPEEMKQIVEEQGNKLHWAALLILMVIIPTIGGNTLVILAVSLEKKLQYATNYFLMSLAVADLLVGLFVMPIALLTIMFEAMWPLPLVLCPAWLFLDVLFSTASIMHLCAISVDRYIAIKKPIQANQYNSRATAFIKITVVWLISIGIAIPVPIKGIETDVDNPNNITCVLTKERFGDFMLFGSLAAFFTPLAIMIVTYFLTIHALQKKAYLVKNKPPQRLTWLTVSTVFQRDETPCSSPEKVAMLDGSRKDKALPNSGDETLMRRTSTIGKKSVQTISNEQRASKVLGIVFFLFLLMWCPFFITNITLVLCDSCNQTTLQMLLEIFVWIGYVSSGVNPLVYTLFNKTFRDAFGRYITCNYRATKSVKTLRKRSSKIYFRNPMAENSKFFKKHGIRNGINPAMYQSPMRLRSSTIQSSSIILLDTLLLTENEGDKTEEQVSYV
Chain of 5-HT2A receptor (Homo sapiens, UniProt P28223) (P28223 whole entry, the tested form may be a part, canonical isoform): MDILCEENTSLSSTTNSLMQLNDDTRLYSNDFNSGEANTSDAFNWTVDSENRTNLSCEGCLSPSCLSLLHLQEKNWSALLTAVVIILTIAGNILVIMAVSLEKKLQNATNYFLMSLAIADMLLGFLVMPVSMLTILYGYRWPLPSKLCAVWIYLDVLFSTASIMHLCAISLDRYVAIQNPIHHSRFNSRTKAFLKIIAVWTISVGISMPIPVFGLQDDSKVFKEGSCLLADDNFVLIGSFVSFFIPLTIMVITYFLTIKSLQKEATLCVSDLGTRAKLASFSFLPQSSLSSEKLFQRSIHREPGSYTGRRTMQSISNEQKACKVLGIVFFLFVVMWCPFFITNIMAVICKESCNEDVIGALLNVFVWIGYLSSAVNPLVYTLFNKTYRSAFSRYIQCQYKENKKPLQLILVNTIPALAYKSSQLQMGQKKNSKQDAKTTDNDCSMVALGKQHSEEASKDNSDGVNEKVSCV
Chain of Voltage-gated inwardly rectifying potassium channel KCNH2 (Q12809 whole entry): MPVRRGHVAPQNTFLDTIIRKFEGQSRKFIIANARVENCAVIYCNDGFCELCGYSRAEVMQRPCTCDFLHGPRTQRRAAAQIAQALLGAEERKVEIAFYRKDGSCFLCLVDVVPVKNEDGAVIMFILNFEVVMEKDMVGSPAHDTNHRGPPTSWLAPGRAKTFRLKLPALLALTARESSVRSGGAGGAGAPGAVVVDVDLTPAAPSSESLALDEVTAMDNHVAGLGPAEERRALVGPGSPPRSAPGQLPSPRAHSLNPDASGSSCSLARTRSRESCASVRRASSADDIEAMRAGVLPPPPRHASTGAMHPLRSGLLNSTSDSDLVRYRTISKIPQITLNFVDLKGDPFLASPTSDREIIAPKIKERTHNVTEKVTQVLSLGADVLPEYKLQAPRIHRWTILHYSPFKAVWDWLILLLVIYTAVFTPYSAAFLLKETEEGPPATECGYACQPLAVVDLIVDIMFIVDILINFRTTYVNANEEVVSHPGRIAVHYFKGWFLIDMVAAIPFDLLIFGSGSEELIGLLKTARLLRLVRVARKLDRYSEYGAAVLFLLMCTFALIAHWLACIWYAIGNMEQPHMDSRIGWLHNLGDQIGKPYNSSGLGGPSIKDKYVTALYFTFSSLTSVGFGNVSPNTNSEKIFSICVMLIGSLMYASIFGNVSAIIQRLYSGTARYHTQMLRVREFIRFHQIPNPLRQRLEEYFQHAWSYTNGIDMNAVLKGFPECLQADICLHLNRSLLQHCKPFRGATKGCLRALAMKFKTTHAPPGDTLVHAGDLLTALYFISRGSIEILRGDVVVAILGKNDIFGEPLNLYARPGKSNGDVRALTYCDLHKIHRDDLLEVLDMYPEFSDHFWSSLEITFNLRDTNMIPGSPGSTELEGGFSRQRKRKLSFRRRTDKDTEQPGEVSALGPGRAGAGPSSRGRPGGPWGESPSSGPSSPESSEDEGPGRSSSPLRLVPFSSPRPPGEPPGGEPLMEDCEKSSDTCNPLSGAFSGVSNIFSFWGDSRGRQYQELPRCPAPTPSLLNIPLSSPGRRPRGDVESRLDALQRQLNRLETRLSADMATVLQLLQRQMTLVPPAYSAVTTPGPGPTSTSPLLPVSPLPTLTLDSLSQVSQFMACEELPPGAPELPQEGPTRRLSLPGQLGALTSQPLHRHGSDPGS
Chain of CYP2D6 (P10635 whole entry): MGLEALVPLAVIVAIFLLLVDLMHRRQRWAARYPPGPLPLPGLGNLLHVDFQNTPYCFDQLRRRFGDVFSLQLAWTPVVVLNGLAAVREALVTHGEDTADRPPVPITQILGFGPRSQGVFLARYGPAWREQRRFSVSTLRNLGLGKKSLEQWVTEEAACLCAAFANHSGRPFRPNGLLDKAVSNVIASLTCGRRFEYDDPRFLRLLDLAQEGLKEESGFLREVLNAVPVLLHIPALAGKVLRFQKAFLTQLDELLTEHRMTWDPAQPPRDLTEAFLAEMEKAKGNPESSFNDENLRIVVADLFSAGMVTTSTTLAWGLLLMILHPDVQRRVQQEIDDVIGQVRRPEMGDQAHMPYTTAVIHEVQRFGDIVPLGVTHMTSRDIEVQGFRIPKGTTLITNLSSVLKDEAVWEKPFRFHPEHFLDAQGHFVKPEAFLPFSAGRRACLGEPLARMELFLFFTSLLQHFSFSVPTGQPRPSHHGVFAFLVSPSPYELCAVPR
Chain of CYP2C9 (P11712 whole entry): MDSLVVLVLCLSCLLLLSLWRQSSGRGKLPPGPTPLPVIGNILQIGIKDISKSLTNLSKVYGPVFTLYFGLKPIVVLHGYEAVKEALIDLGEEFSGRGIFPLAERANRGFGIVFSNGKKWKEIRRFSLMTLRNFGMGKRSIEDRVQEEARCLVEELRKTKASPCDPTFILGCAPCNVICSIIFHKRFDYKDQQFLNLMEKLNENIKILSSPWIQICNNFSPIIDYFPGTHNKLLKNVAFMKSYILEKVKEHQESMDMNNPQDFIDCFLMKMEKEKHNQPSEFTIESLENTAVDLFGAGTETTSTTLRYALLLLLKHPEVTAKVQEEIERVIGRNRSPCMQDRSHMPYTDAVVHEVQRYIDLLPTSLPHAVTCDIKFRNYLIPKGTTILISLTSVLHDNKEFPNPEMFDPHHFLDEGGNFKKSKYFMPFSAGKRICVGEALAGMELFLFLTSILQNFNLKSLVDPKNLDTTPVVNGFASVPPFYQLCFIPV
Chain of CYP3A4 (P08684 whole entry): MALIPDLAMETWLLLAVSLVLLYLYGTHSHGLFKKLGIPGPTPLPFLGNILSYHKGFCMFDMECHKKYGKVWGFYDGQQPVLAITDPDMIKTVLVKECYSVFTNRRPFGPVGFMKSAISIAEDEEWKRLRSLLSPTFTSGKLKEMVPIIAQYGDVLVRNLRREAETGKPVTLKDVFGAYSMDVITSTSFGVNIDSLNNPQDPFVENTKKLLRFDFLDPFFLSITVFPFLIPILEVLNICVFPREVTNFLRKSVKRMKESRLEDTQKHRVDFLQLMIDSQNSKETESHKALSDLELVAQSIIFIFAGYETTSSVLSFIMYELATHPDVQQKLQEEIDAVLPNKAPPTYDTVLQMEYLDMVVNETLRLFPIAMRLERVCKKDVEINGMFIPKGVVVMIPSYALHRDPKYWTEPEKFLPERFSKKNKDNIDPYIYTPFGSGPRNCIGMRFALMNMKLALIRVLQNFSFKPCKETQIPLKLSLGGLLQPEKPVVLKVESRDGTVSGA

**Q.** What does the source list for `C[C@H]1CNCCc2ccc(Cl)cc21` [LORCASERIN]?
**A.** Activity (Mus musculus [1]): Toxic; Activity (Mus musculus [2]): Active; Activity (Mus musculus [3]): inactive

**Q.** `COc1ccccc1CNC[C@H]1C[C@@H]1c1cc(F)ccc1OC.Cl` was tested. Which pIC50 [4] did it give?
**A.** 5.85

**Q.** What about the Activity [5] of the same compound?
**A.** Not Active

**Q.** What about the pKi [6] of the same compound?
**A.** 6.39

**Q.** What about the Activity (Mus musculus [7]) of the same compound?
**A.** Non-Toxic

**Q.** What about the Activity (Mus musculus [8]) of the same compound?
**A.** Active

**Q.** What about the Activity (Mus musculus [9]) of the same compound?
**A.** inactive

**Q.** What about the Activity (Mus musculus [10]) of the same compound?
**A.** inactive

**Q.** What about the Emax [11] of the same compound?
**A.** 92%

**Q.** What about the Emax at 5 min (5-HT2A receptor [12]) of the same compound?
**A.** 63%

**Q.** What about the Emax [13] of the same compound?
**A.** 43%

**Q.** What about the inhibition at 10 µM (CYP1A2) of the same compound?
**A.** 20.5%

**Q.** And the inhibition at 10 µM (CYP2C9)?
**A.** 9.3%

**Q.** What about the inhibition at 10 µM (CYP2D6) of the same compound?
**A.** 68.9%

**Q.** What about the inhibition at 10 µM (CYP3A4) of the same compound?
**A.** 85.6%

**Q.** How did the pEC50 [14] turn out when `COc1cc(CC(C)N)c(OC)cc1I` (centres undefined) was run?
**A.** 6.75

**Q.** And the Emax (5-HT2A receptor [15])?
**A.** 46%
